Source: ChEMBL document CHEMBL4004863, “Design, synthesis, biological evaluation and X-ray structural studies of potent human dihydroorotate dehydrogenase inhibitors based on hydroxylated azole scaffolds” (Eur J Med Chem, 2017)
Values after ≈ are worked out from the molar mass of the structure shown. Active and inactive are the calls of the source. The calls are words filed in the database; no cut-off is given here.

Experiments:
Jurkat [1] = assay: Antiproliferative activity against human Jurkat T cells assessed as DNA content after 72 hrs by Hoechst 33258 dye based fluorometric method; assay type: functional, cell-based
Outline: (§1)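 Jurkat T cells grown in X-VIVO 15 with 10% FBS and antibiotic-antimycotic at 37 °C, 5% CO2, passages 5–10, mycoplasma-free, STR-authenticated. IC50 came from nonlinear regression, mean ± SE of three experiments. Uridine, where added, was at 100 μM.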

Jurkat [2] = assay: Cytotoxicity against human Jurkat T cells assessed as compound concentration required to induce up to 30% cell death after 72 hrs by CellTox green assay
[3] = Stability in human Jurkat cells assessed as parent compound remaining at 100 uM after 72 hrs by HPLC-UV method; assay type: ADME, cell-based; details: read-out: Stability
PBMC = assay: Immunosuppressive activity against human PBMC assessed as inhibition of PHA-stimulated cell proliferation preincubated for 2 hrs followed by PHA stimulation for 72 hrs by BrdU incorporation assay; assay type: functional, cell-based
Jurkat [4] = assay: Antiproliferative activity against human Jurkat T cells assessed as DNA content up to 200 uM after 72 hrs in presence of exogenous uridine by Hoechst 33258 dye based fluorometric method; assay type: functional, cell-based
Outline: as §1, with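 “STR-authenticated. 5×10^3 cells were exposed to 0.001–200 μM compound or DMSO vehicle for 72 h, lysed in 0.02% SDS/SSC, and stained with Hoechst 33258 (ex 355/em 460 nm).” for “STR-authenticated.”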

[5] = Selectivity index, ratio of compound concentration required to induce up to 30% cell death in human Jurkat T cells to IC50 for antiproliferative activity against human Jurkat T cells; assay type: functional
Outline: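 Ratio of two Jurkat T-cell readouts, both after 72 h compound or DMSO exposure of 5×10^3 cells/well. The numerator is the concentration causing ≥30% cytotoxicity by CellTox green (0.001–100 μM). Cells were grown in X-VIVO 15 with 10% FBS; three independent experiments.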

[6] = Solubility in pH 7.4 PBS buffer at 1 mg after 24 hrs by HPLC-UV method; assay type: physicochemical
Jurkat [7] = assay: Antiproliferative activity against human Jurkat T cells assessed as DNA content up to 100 uM after 72 hrs in presence of exogenous uridine by Hoechst 33258 dye based fluorometric method; assay type: functional, cell-based; outline: as §1
[8] = Solubility in human Jurkat cell growing medium with 1% DMSO at 1 mg after 24 hrs by HPLC-UV method; assay type: physicochemical
[9] = Solubility in pH 7.4 PBS buffer with 1% DMSO at 1 mg after 24 hrs by HPLC-UV method; assay type: physicochemical

Row | Compound | IC50 (Jurkat [1]) [µM] | remaining at 72 h, 100 µM [3] [%] | Activity (Jurkat [2]) [µM] | IC50 (PBMC) [µM] | Activity (Jurkat [4]) | Selectivity Index [5] | solubility at 24 h [6] [µM] | Activity (Jurkat [7]) | solubility at 24 h [8] [µM] | solubility at 24 h [9] [µM]
1 | Cn1nc(O)c(C(=O)Nc2ccc(-c3ccccc3)cc2F)n1 | 35.7 | – | 56.8 | – | – | – | – | – | – | –
2 | C/C(O)=C(\C#N)C(=O)Nc1ccc(C(F)(F)F)cc1 [TERIFLUNOMIDE] | – | 101 | 53 | 54.3 | inactive | – | – | – | – | –
3 | O=C(Nc1c(F)c(F)c(-c2ccccc2)c(F)c1F)c1nsnc1O | 1.04 | 80 | 78 | 6.2 | – | 70 | 1690 (≈ 626 µg/mL) | inactive | – | –
4 | O=C(Nc1c(F)c(F)c(-c2cccc(OC(F)(F)F)c2)c(F)c1F)c1no[nH]c1=O | 68.3 | – | > 100 | – | – | – | – | – | – | –
5 | Cc1c(C(=O)Nc2c(F)c(F)c(-c3ccccc3)c(F)c2F)c(O)nn1C | 2.22 | 94 | 82 | 10.7 | – | 70 | < 0.1 | inactive | > 100 | 7 (≈ 2.66 µg/mL)
6 | O=C(Nc1c(F)c(F)c(-c2ccccc2)c(F)c1F)c1no[nH]c1=O | 59.7 | – | > 100 | – | – | – | – | – | – | –

Continued, in another order:

Row | IC50 (Jurkat [1]) [µM] | remaining at 72 h, 100 µM [3] [%] | Compound | Activity (Jurkat [2]) [µM] | IC50 (PBMC) [µM] | Activity (Jurkat [4]) | Selectivity Index [5] | solubility at 24 h [6] [µM] | Activity (Jurkat [7]) | solubility at 24 h [8] [µM] | solubility at 24 h [9] [µM]
7 | 13.3 | – | Cn1nc(O)c(C(=O)Nc2c(F)cc(-c3ccccc3)cc2F)n1 | 49.3 | – | – | – | – | – | – | –
8 | 3.22 | – | O=C(Nc1c(F)c(F)c(-c2ccccc2)c(F)c1F)c1c(O)nnn1CC1CC1 | 6 | – | – | – | – | – | – | –
9 | 2.5 | – | O=C(Nc1c(F)c(F)c(-c2cccc(OC(F)(F)F)c2)c(F)c1F)c1nsnc1O | 5.2 | – | – | – | – | – | – | –
10 | 7.13 | – | O=C(Nc1c(F)c(F)c(-c2ccccc2)c(F)c1F)c1nn(CC2CC2)nc1O | 11 | – | – | – | – | – | – | –
11 | 5.82 | 99 | Cn1nnc(O)c1C(=O)Nc1c(F)c(F)c(-c2ccccc2)c(F)c1F | 8.3 | – | – | – | 48 (≈ 17.6 µg/mL) | – | – | –
12 | 0.93 | 98 | Cc1c(-c2ccc(-c3ccccc3F)cc2)nc2ccc(F)cc2c1C(=O)O [BREQUINAR] | 45 | 4.3 | – | – | 359 (≈ 135 µg/mL) | inactive | – | –
